Assay results published in EPA's CvTdb concentration-time database.

Experiments:
Rat [1] = experiment: concentration in plasma after dosing; settings: 4 h; dosed: Wyeth-14643; 5.0 mg/kg; oral; Male; Sprague-Dawley
Rat [2] = experiment: concentration in plasma after dosing; settings: 2 h; dosed: Bis 2-Chloroethoxy Methane; 20 mg/kg; iv; Female; F344
Rat [3] = experiment: concentration in liver after dosing; settings: 10 min; dosed: Bis 2-Chloroethoxy Methane; 20 mg/kg; iv; Male; F344
Rat [4] = experiment: concentration in plasma after dosing; settings: 1 h; dosed: Bis 2-Chloroethoxy Methane; 20 mg/kg; iv; Male; F344
Rat [5] = experiment: concentration in plasma after dosing; settings: 20 min; dosed: Bis 2-Chloroethoxy Methane; 20 mg/kg; iv; Male; F344
Rat [6] = experiment: concentration in heart after dosing; settings: 10 min; dosed: Bis 2-Chloroethoxy Methane; 20 mg/kg; iv; Male; F344
Rat [7] = experiment: concentration in thymus after dosing; settings: 1 h; dosed: Bis 2-Chloroethoxy Methane; 20 mg/kg; iv; Male; F344
Rat [8] = experiment: concentration in brain after dosing; settings: 0.5 h; dosed: Fluorotelomer alcohol 8+2; 24 mg/kg; oral; Male; Harlan Sprague Dawley
Rat [9] = experiment: concentration in brain after dosing; settings: 6 h; dosed: Fluorotelomer alcohol 8+2; 80 mg/kg; oral; Female; Harlan Sprague Dawley
Rat [10] = experiment: concentration in plasma after dosing; settings: 1 h; dosed: Di-n-butyl phthalate; 20 mg/kg; iv; Male; Sprague-Dawley
Rat [11] = experiment: concentration in plasma after dosing; settings: 5 min; dosed: Di-n-butyl phthalate; 100 mg/kg; oral; Male; Sprague-Dawley
Rat [12] = experiment: concentration in plasma after dosing; settings: 1 h; dosed: Di-n-butyl phthalate; 20 mg/kg; iv; Male; Sprague-Dawley; remark: listed apart in the source
Rat [13] = experiment: concentration in plasma after dosing; settings: 0.25 h; dosed: Di-n-butyl phthalate; 100 mg/kg; oral; Male; Sprague-Dawley
Rat [14] = experiment: concentration in plasma after dosing; settings: 1 h; dosed: Di-n-butyl phthalate; 50 mg/kg; oral; Male; Sprague-Dawley
Rat [15] = experiment: concentration in kidney after dosing; settings: 24 h; dosed: Perfluorodecanoic acid; 10 mg/kg; oral; Female; Harlan Sprague Dawley
Rat [16] = experiment: concentration in thymus after dosing; settings: 4 h; dosed: Thiodiglycolic Acid; 20 mg/kg; iv; Female; Harlan Sprague Dawley
Rat [17] = experiment: concentration in thymus after dosing; settings: 10 h; dosed: Thiodiglycolic Acid; 20 mg/kg; iv; Male; F344
Rat [18] = experiment: concentration in liver after dosing; settings: 10 h; dosed: Thiodiglycolic Acid; 20 mg/kg; iv; Female; Harlan Sprague Dawley
Rat [19] = experiment: concentration in liver after dosing; settings: 20 min; dosed: Thiodiglycolic Acid; 20 mg/kg; iv; Female; Harlan Sprague Dawley
Rat [20] = experiment: concentration in thymus after dosing; settings: 40 min; dosed: Thiodiglycolic Acid; 20 mg/kg; iv; Male; Harlan Sprague Dawley
Rat [21] = experiment: concentration in thymus after dosing; settings: 2 h; dosed: Thiodiglycolic Acid; 20 mg/kg; iv; Male; Harlan Sprague Dawley
Rat [22] = experiment: concentration in plasma after dosing; settings: dosed: dichloroacetic acid, 40 mg/kg, oral, Female, Harlan Sprague Dawley
human [23] = experiment: concentration in plasma after dosing; negative times count back from the end of exposure; settings: dosed: trichloroethylene, 100 ppm, inhalation, duration: 4 hr, person, during exposure
In short: (§1)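 Sampling and analytical methods are those of each source and frequently went unreported. The concentration-versus-time and amount-versus-time points were compiled from published in vivo toxicokinetic studies and two structured collections. Most were digitised from plot screenshots with WebPlotDigitizer, with others copied from tables, in the reported units.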

human [24] = experiment: concentration in blood after dosing; negative times count back from the end of exposure; settings: dosed: trichloroethylene, inhalation
In short: as §1

Cc1cccc(Nc2cc(Cl)nc(SCC(=O)O)n2)c1C
Settings	concentration in plasma [ng/mL]
Rat [1]	1200

ClCCOCOCCCl [Bis 2-Chloroethoxy Methane]
Settings	concentration in heart [ng/g]	concentration in liver [ng/g]	concentration in plasma [ng/mL]	concentration in thymus [ng/g]
Rat [2]	–	–	188	–
Rat [3]	–	2500	–	–
Rat [4]	–	–	1320	–
Rat [5]	–	–	5580	–
Rat [6]	12300	–	–	–
Rat [7]	–	–	–	7380

OCCC(F)(F)C(F)(F)C(F)(F)C(F)(F)C(F)(F)C(F)(F)C(F)(F)C(F)(F)F [Fluorotelomer alcohol 8+2]
Settings	concentration in brain [ng/g]
Rat [8]	1810
Rat [9]	1090

CCCCOC(=O)c1ccccc1C(=O)O [Mono-n-butyl phthalate]
Settings	concentration in plasma [ng/mL]
Rat [10]	3480
Rat [11]	3830
Rat [12]	2550
Rat [13]	31700
Rat [14]	3070

O=C(O)C(F)(F)C(F)(F)C(F)(F)C(F)(F)C(F)(F)C(F)(F)C(F)(F)C(F)(F)C(F)(F)F [Perfluorodecanoic acid]
Settings	concentration in kidney [ng/g]
Rat [15]	57900

O=C(O)CSCC(=O)O [Thiodiglycolic Acid]
Settings	concentration in liver [ng/g]	concentration in thymus [ng/g]
Rat [16]	–	657
Rat [17]	–	477
Rat [18]	4910	–
Rat [19]	91400	–
Rat [20]	–	3410
Rat [21]	–	2120

O=C(O)C(Cl)Cl [dichloroacetic acid]
concentration in plasma [ng/mL]
Settings	-3 h	-2 h	-1 h	1.5 h	10 min
Rat [22]	–	–	–	2780	6310
human [23]	5	4	5	–	–

O=C(O)C(Cl)(Cl)Cl [trichloroacetic acid]
concentration in blood [mg/kg], human [24], duration: 2 hr - 20 min
Settings	0 h	0.5 h	1 h	1.5 h	2 h	21 h
1348 mg	3	3.5	3.7	4.1	4.5	13.3
1681 mg	2.8	3.6	3.9	4.5	5.2	13.6
3907 mg	3	3.9	4.5	5.3	5.4	17.8

human [24]
Settings	concentration in blood
-1.833 h, 1348 mg, duration: 2 hr - 20 min, during exposure	0.6 mg/kg
-1.833 h, 1681 mg, duration: 2 hr - 20 min, during exposure	0.4 mg/kg
-1.833 h, 3907 mg, duration: 2 hr - 20 min, during exposure	0.7 mg/kg
-1 h, 1348 mg, duration: 2 hr - 20 min, during exposure	1.4 mg/kg
-1 h, 1681 mg, duration: 2 hr - 20 min, during exposure	1.1 mg/kg
-1 h, 3907 mg, duration: 2 hr - 20 min, during exposure	1.6 mg/kg
-0.5 h, 1348 mg, duration: 2 hr - 20 min, during exposure	2.3 mg/kg
-0.5 h, 1681 mg, duration: 2 hr - 20 min, during exposure	1.7 mg/kg
-0.5 h, 3907 mg, duration: 2 hr - 20 min, during exposure	2.3 mg/kg
0.1859 h, 100 ppm, duration: 4 hr, person	3830 ng/mL
0.2626 h, 100 ppm, duration: 4 hr, person	3950 ng/mL
0.4953 h, 100 ppm, duration: 4 hr, person	4150 ng/mL
0.7295 h, 100 ppm, duration: 4 hr, person	3520 ng/mL
1.042 h, 100 ppm, duration: 4 hr, person	4390 ng/mL
2.008 h, 100 ppm, duration: 4 hr, person	4230 ng/mL
2.056 h, 100 ppm, duration: 4 hr, person	4950 ng/mL
4.002 h, 100 ppm, duration: 4 hr, person	5130 ng/mL
4.087 h, 100 ppm, duration: 4 hr, person	5830 ng/mL
5.968 h, 100 ppm, duration: 4 hr, person	6280 ng/mL
6.071 h, 100 ppm, duration: 4 hr, person	5770 ng/mL
8.056 h, 100 ppm, duration: 4 hr, person	6100 ng/mL
8.086 h, 100 ppm, duration: 4 hr, person	6680 ng/mL
10.05 h, 100 ppm, duration: 4 hr, person	6680 ng/mL
10.13 h, 100 ppm, duration: 4 hr, person	7050 ng/mL
12.03 h, 100 ppm, duration: 4 hr, person	7200 ng/mL
12.16 h, 100 ppm, duration: 4 hr, person	7480 ng/mL
14.01 h, 100 ppm, duration: 4 hr, person	7110 ng/mL
14.05 h, 100 ppm, duration: 4 hr, person	7820 ng/mL
16 h, 100 ppm, duration: 4 hr, person	7960 ng/mL
16.01 h, 100 ppm, duration: 4 hr, person	7740 ng/mL
17.81 h, 100 ppm, duration: 4 hr, person	8690 ng/mL
17.98 h, 100 ppm, duration: 4 hr, person	7930 ng/mL
41.89 h, 100 ppm, duration: 4 hr, person	8480 ng/mL
44.06 h, 100 ppm, duration: 4 hr, person	9620 ng/mL
65.95 h, 100 ppm, duration: 4 hr, person	6780 ng/mL
67.63 h, 100 ppm, duration: 4 hr, person	7420 ng/mL
89.84 h, 100 ppm, duration: 4 hr, person	6470 ng/mL
91.02 h, 100 ppm, duration: 4 hr, person	5310 ng/mL
324 s, 100 ppm, duration: 4 hr, person	3160 ng/mL

human [24], 100 ppm, duration: 4 hr, person, during exposure
Settings	concentration in blood [ng/mL]
-3.454 h	294
-3.442 h	210
-3.04 h	620
-2.832 h	741
-1.998 h	1360
-1.982 h	1680
-1.033 h	2270
-0.8992 h	2830
